The target in test [1] is T1, Nuclear factor NF-kappa-B complex (Homo sapiens) (UniProt Q00653+P19838+Q04206). As to the kind of experiment: (§1) Concentration required for complete inhibition of Nuclear factor kappa B DNA binding. In kind it is protein-complex assay. Further details: unit not given here. The essentials:
(§2)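 Jurkat T cells (RPMI 1640, 10% FCS, penicillin/streptomycin) pretreated 1 h with sesquiterpene lactone, first at 10, 20, 50, 100 μM, then 1–5 μM or 200–300 μM as needed. Stimulated 1 h with 200 U/mL TNF-α. Total extracts (Totex high-salt buffer) analysed by EMSA with ³²P-labeled NF-κB oligonucleotide, 25 min at room temperature. IC100 is the lowest tested level fully blocking binding; intermediate values assigned the higher level. Each experiment reproduced at least once.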

The target of test [2] is T1, Nuclear factor NF-kappa-B complex (Homo sapiens). The description is as §1. Format: protein-complex assay. The essentials: as §2

T1 sequence (P19838 whole entry, looked up): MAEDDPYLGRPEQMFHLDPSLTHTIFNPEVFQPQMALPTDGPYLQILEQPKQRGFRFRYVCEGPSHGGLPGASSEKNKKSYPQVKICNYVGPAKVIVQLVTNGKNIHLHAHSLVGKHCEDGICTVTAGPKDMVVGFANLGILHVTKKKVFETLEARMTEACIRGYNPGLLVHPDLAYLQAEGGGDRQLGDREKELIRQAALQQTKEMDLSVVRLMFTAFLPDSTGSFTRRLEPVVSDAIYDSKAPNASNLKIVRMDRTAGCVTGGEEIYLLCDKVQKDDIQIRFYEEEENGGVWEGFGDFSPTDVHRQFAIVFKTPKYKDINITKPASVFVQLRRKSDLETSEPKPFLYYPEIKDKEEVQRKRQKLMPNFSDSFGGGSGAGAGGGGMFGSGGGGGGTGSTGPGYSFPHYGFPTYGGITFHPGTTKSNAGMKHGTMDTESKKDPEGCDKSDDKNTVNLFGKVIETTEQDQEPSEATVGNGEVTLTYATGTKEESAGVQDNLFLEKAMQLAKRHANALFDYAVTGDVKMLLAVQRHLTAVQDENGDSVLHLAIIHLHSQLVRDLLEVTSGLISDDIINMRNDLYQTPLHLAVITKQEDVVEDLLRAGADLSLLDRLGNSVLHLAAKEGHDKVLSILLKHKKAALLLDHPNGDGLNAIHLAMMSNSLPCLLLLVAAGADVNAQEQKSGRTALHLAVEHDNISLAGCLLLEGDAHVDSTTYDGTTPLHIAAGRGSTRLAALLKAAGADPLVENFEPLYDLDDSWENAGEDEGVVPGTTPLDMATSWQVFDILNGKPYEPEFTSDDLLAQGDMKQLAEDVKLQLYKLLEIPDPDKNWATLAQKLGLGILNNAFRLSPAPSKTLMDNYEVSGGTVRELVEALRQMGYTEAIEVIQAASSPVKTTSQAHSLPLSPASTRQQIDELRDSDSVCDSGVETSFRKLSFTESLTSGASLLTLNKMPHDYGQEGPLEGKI
T1 sequence (Q00653 whole entry, looked up): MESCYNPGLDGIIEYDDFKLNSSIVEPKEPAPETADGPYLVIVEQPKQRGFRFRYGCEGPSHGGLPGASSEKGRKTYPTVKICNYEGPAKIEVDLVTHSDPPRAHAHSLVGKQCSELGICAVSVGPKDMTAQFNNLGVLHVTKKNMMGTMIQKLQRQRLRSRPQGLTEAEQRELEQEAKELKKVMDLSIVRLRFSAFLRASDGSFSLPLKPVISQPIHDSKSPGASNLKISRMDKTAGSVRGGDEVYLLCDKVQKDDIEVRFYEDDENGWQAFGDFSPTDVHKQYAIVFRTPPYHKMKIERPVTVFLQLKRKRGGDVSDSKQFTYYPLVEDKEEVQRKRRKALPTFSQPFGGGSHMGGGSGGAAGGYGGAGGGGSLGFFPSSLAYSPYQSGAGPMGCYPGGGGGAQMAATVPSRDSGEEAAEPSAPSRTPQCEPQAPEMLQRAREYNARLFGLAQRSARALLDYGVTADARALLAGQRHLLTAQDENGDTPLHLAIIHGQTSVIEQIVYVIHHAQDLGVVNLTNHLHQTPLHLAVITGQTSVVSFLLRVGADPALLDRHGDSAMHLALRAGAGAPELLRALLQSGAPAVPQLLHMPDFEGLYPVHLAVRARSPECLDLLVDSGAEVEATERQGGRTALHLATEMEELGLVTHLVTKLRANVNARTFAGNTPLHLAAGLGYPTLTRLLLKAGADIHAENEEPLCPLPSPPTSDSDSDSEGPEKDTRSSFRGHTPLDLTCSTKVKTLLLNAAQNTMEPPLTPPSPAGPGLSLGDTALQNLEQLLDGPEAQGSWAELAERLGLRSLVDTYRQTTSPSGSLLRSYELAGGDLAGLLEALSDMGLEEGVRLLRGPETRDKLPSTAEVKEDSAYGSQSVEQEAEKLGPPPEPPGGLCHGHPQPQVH
T1 sequence (Q04206 whole entry, looked up): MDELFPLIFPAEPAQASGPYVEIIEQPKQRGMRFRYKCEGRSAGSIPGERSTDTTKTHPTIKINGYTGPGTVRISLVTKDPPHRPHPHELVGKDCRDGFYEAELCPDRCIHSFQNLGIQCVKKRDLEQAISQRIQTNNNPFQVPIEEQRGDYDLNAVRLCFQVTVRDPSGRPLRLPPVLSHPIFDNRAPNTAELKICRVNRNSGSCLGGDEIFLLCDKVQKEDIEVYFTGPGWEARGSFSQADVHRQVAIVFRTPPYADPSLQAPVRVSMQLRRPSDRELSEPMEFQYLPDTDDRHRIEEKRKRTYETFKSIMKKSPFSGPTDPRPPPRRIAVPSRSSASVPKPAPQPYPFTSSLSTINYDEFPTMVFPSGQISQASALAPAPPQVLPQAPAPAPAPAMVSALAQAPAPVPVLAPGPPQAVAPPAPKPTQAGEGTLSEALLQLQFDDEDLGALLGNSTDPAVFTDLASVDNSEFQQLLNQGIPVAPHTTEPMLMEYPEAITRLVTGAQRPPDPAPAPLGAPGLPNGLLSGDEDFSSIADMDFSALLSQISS

Compound `C=C1C(=O)OC2/C=C(/C)CC/C=C(/C)[C@@H](OC(C)=O)C[C@@H]12` (stereo partly drawn) showed a pIC100 in test [1] of -2.3. The compound also had an IC100 in test [2] of 200 µM.
The like results for `C=C(C)C(=O)O[C@H]1[C@H]2C(=C)C(=O)O[C@@H]2[C@@H](O)C(=C)CC/C=C(/C=O)[C@@H]1OC` were, in that order, -1.3 and 50 µM.
The like results for `C=C1C(=O)C[C@H]2C(=C)C(=O)O[C@@H]2/C=C(/COC(=O)C(C)C)CC[C@H]1OC` were, in that order, -1.39 and 25 µM.
The like results for `C=C1C(=O)O[C@@H]2/C=C(/C)[C@]3(O)O[C@@](C)(C[C@@H]3OC)C[C@@H](OC(=O)C(C)C)[C@@H]12` were, in that order, -2.3 and 200 µM.
`C=C1C(=O)O[C@H]2C/C(CO)=C\CC/C(COC(=O)C(C)CC)=C\C[C@H]12` (stereo partly drawn) returned a pIC100 in test [1] of -1.69. In addition, the IC100 in test [2] was determined as 50 µM.
The like results for `C=C1C(=O)O[C@@H]2/C=C(/COC(=O)CC(C)C)CC/C=C(/CO)C(=O)C[C@@H]12` (stereo in doubt; 3) were, in that order, -1.09 and 12.5 µM.
The like results for `C=C(C)C(=O)O[C@H]1C[C@@]2(C)OC(=CC2=O)C(=C)[C@@H](Cl)[C@H]2OC(=O)C(=C)[C@@H]21` were, in that order, -0.69 and 5 µM.
In the same order, the values of `C=C1C(=O)O[C@H]2C/C(CO)=C\CC/C(COC(=O)C(C)C(C)O)=C\C[C@H]12` (stereo partly drawn) are -1.69 and 50 µM.
For the compound `C=C(C)C(=O)O[C@H]1C/C(C)=C\[C@@]2(OC)C=C(C)[C@H](O2)[C@H]2OC(=O)C(=C)[C@@H]21`, the pIC100 in test [1] was -1. The same compound returned an IC100 in test [2] of 10 µM.
On to `C=C1C(=O)C=C2[C@H]1C[C@@H]1C(=C)C(=O)O[C@@H]1C[C@@H]2C`, for which, in test [1], the pIC100 was -1. Besides, in test [2], the IC100 was found to be 10 µM.
For the compound `C=C1C(=O)O[C@@H]2/C=C(/CO)C3=CC(=O)[C@@](C)(C[C@H](OC(=O)/C(C)=C/C)[C@@H]12)O3`, the pIC100 in test [1] was -0.69. Also, in test [2], the IC100 is 5 µM.
Take `C=C(C)C(=O)O[C@H]1/C(C=O)=C\CC/C(COC(C)=O)=C\[C@H]2OC(=O)C(=C)[C@@H]2[C@@H]1O`: the pIC100 in test [1] is -0.69. The compound further gave an IC100 in test [2] of 5 µM.
In the same order, the values of `C=C(C)C(=O)O[C@H]1[C@H]2C(=C)C(=O)O[C@@H]2/C=C(/COC(C)=O)CC/C=C(/C=O)[C@@H]1O` are -0.69 and 5 µM.
In test [1], `C=C(C)C(=O)O[C@@H]1C[C@@](C)(O)[C@@H]2C(=O)C=C(C)[C@@H]2[C@H]2OC(=O)C(=C)[C@@H]21` came in with a pIC100 of -1.3. In test [2], the IC100 stood at 20 µM.
Consider `C=C(C)C(=O)O[C@@H]1C[C@](C)(O)[C@@H]2C(=O)C=C(C)[C@@H]2[C@H]2OC(=O)C(=C)[C@@H]21`, for which the pIC100 in test [1] is -1.69. In test [2], this compound showed an IC100 of 50 µM.
The like results for `C=C(C)C(=O)O[C@H]1[C@H]2C(=C)C(=O)O[C@@H]2/C=C(/C)CC/C=C(/C=O)[C@@H]1O` were, in that order, -1 and 10 µM.
In test [1], `C=C(C)C(=O)O[C@@H]1C[C@@]2(C)OC(=CC2=O)/C(C)=C\[C@H]2OC(=O)C(=C)[C@@H]21` registered a pIC100 of -1. Also, the IC100 in test [2] stood at 10 µM.
In the same order, the values of `C=C(C)C(=O)O[C@@H]1/C=C(/C=O)CCC[C@@]2(CO2)[C@H](O)[C@H]2OC(=O)C(=C)[C@@H]21` are -0.69 and 5 µM.
In turn, `C=C1C(=O)O[C@@H]2C3=C(C(=O)C[C@@H]3C)[C@@H](C)CC[C@@H]12` displayed a pIC100 in test [1] of -1.3. The IC100 in test [2] turned out to be 20 µM.
On to `C=C1C(=O)C=C2[C@H]1C[C@@H]1C(=C)C(=O)O[C@H]1C[C@@H]2C`, for which, in test [1], the pIC100 is -0.69. The IC100 in test [2] came to 5 µM.
In the same order, the values of `C=C(C)C(=O)O[C@H]1C/C(C)=C/C(=O)/C=C(/C)[C@H](O)[C@H]2OC(=O)C(=C)[C@@H]21` are -1 and 10 µM.
In test [1], `C=C1C(=O)O[C@H]2C/C(CO)=C\CC/C(COC(=O)C3(C)CO3)=C\C[C@H]12` (stereo partly drawn) yielded a pIC100 of -1.69. Moreover, the IC100 in test [2] was found to be 50 µM.
In the same order, the values of `C=C1C(=O)O[C@@H]2/C=C(/COC(=O)CC(C)C)CC/C=C(/CO)C(=O)C[C@@H]12` (stereo in doubt; 5) are -1.09 and 12.5 µM.
In the same order, the values of `C=C(C)C(=O)OC/C1=C/C[C@@H]2C(=C)C(=O)O[C@H]2C/C(CO)=C\CC1` are -1.3 and 50 µM.
In the same order, the values of `C=C1C(=O)O[C@@H]2/C=C(/C)[C@H](OC(C)=O)C/C=C(/C)CC[C@@H]12` are -1.69 and 50 µM.
Compound `C=C1C(=O)O[C@H]2[C@H]1[C@H](OC(=O)C(C)C)[C@@H](OC(C)=O)/C(C=O)=C\CCC1(CO1)[C@@H]2O` (stereo partly drawn) came in with a pIC100 in test [1] of -0.69. This compound returned an IC100 in test [2] of 5 µM.
In the same order, the values of `C=C1C(=O)O[C@@H]2/C=C(/C)CC/C=C(/C)C[C@@H](OC(=O)C=C(CO)CO)[C@@H]12` are -1 and 20 µM.
In the same order, the values of `C=C1C(=O)O[C@@H]2/C=C(/CO)C3=CC(=O)[C@@](C)(C[C@@H](OC(=O)/C(C)=C/C)[C@@H]12)O3` are -0.69 and 5 µM.
In the same order, the values of `C=C1C(=O)O[C@@H]2/C=C(/C)CC/C=C(/C)CC[C@@]12O` are -1 and 10 µM.
As for `C=C1C(=O)O[C@H]2C[C@]3(C)O[C@@H]3C[C@@H](OC(C)=O)C3=C[C@@H](OC3=O)[C@H]12`, in test [1], the pIC100 is -1. The IC100 in test [2] is 10 µM.
The like results for `C=C(C)C(=O)O[C@H]1[C@H]2C(=C)C(=O)O[C@@H]2[C@@H](O)C(=C)CC/C=C(/C=O)[C@@H]1OC(C)=O` were, in that order, -1 and 10 µM.
The like results for `C=C(CO)C(=O)OC/C1=C/C[C@@H]2C(=C)C(=O)O[C@H]2C/C(COC(C)=O)=C\CC1` were, in that order, -1.69 and 50 µM.
The like results for `CC[C@@H](C)[C@@]1(O)O[C@H]2C[C@@]3(C)OC(=CC3=O)/C(COC(C)=O)=C\[C@H]3OC(=O)[C@@]1(C)C23` (stereo partly drawn) were, in that order, -0.69 and 5 µM.
Take `C=C1C(=O)O[C@@H]2/C=C(/COC(=O)C(C)C)CC/C=C(/CO)C(=O)C[C@@H]12`: the pIC100 in test [1] was -1.09. The compound also registered an IC100 in test [2] of 12.5 µM.
In the case of `C=C(C)C(=O)O[C@@H]1CC(C)=C2C(=O)C=C(C)[C@@H]2[C@H]2OC(=O)C(=C)[C@@H]21`, the pIC100 in test [1] is -1. In addition, the IC100 in test [2] was determined as 10 µM.
Compound `C=C(CO)C(=O)OC/C1=C/C[C@@H]2C(=C)C(=O)O[C@H]2C/C(CO)=C\CC1` displayed a pIC100 in test [1] of -1.3. This compound also yielded an IC100 in test [2] of 20 µM.
In test [1], `C=C1C[C@@H]2OC(=O)C(=C)[C@H]2[C@H](O)/C=C(\C)CCC1=O` came in with a pIC100 of -1.69. The compound further returned an IC100 in test [2] of 50 µM.
In the same order, the values of `C=C1C(=O)O[C@H]2C[C@H](C)C3=C(C[C@H]12)[C@@H](C)CC3=O` are -1.3 and 20 µM.
In test [1], `C=C1C(=O)O[C@@H]2C[C@H](C)C3=CC(=O)[C@H](C)[C@@H]3C[C@H]12` yielded a pIC100 of -1.69. In addition, in test [2], the IC100 turned out to be 50 µM.

Source of the values: ChEMBL document CHEMBL1139436, “Quantitative structure-activity relationship of sesquiterpene lactones as inhibitors of the transcription factor NF-kappaB” (J Med Chem, 2004).
